Experimental data reported in publication PMC2951323 (Nature, 2009).
Each block holds one molecule with its values, some of them ahead of it. Bridge positions count the residues as written; N and C are the ends. Square brackets hold non-standard residues; d marks the D form. Ends that are not written are not given here. Peptide text beside a SMILES is read from it. * marks the point of attachment. FITC = O=C1OC2(c3ccc(O)cc3Oc3cc(O)ccc32)c2ccc(NC(=S)*)cc21; S5 = C=CCCC[C@](C)(N)C(=O)O; βAla = NCCC(=O)O

What was measured:
[1] = test system: constitutively activated NOTCH1; test: NOTCH1-dependent dual-luciferase reporter-gene assay; format: cell-based; conditions: signal normalized to Renilla luciferase control
[2] = format: cell-based
RAMANK–CSL complex = RAMANK–CSL complex (Homo sapiens, UniProt P46531+Q06330); test: Fluorescence polarization binding of FITC–SAHM peptides to RAMANK–CSL
Summary of the method: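 FITC-labelled stapled test peptides titrated against recombinant human RAMANK (NOTCH1 aa 1761–2127) pre-complexed with human CSL (aa 9–435). Both proteins were expressed and purified as previously reported. Buffer was 20 mM Tris pH 8.4, 150 mM NaCl, 1 mM EDTA and 1 mM DTT. Polarization was read at λex 485 nm and λem 525 nm. Data are mean ± s.d., n = 3.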

[3] = molecular target: pre-formed RAMANK–CSL complex (human, UniProt P46531 1761-2127; Q06330 23-449); test: fluorescence polarisation
Sequence of pre-formed RAMANK–CSL complex (P46531 1761-2127, chain 1 of 2): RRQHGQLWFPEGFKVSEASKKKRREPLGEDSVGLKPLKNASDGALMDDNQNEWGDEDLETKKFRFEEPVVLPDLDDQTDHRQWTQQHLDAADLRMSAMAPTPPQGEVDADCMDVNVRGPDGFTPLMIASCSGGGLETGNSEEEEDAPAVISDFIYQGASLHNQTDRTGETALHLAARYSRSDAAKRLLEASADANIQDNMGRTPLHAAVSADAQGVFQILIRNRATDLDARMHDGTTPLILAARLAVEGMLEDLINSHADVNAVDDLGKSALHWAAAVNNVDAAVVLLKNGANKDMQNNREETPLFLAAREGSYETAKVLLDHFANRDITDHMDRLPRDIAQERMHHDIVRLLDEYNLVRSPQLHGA
Sequence of pre-formed RAMANK–CSL complex (Q06330 23-449, chain 2 of 2): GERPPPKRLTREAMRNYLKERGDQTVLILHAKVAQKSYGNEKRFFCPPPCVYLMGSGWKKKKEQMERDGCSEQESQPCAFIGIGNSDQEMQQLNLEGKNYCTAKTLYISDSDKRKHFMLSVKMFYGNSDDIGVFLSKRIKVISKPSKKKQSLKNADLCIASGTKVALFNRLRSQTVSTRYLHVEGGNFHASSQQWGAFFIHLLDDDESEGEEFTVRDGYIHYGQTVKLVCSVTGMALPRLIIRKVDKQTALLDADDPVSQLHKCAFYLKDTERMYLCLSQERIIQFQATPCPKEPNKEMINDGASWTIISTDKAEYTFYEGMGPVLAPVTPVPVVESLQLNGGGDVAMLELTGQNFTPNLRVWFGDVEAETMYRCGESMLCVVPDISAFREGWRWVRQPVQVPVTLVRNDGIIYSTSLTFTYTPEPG

- repression of luciferase activity [1]: near complete repression
Molecule: C[C@H](NC(=O)Cc1cc(F)cc(F)c1)C(=O)N[C@H](C(=O)OC(C)(C)C)c1ccccc1 [DAPT]

- uptake at 4 °C relative to 37 °C ([2]; FITC-labelled peptide, 4 °C vs 37 °C): diminished
- Kd (RAMANK–CSL complex): 120 ± 20 nM
Molecule: CC[C@H](C)[C@H](NC(=O)[C@H](CCCNC(=N)N)NC(=O)[C@H](CCCNC(=N)N)NC(=O)[C@H](CCCNC(=N)N)NC(=O)[C@H](CC(C)C)NC(=O)[C@H](CCCNC(=N)N)NC(=O)[C@H](CCC(=O)O)NC(=O)CCNC(=S)Nc1ccc2c(c1)C(=O)OC21c2ccc(O)cc2Oc2cc(O)ccc21)C(=O)N[C@@]1(C)CCCC=CCCC[C@@](C)(C(=O)N[C@@H](Cc2c[nH]cn2)C(=O)N[C@@H](Cc2c[nH]cn2)C(=O)N[C@@H](CO)C(=O)N[C@H](C(N)=O)[C@@H](C)O)NC(=O)[C@H](CCCNC(=N)N)NC(=O)[C@H](CS)NC(=O)[C@H](CC(C)C)NC1=O [FITC–SAHM1] ({FITC-βAla}-ERLRRRI[S5]LCR[S5]HHST-NH2; staple 8-12; N-terminus assumed)
- intracellular distribution ([2]; FITC-labelled peptide): distributed throughout the cytoplasm and nucleus
- cellular uptake (cell penetration) ([2]; FITC-labelled peptides, quantitative epifluorescence microscopy): robust and roughly equivalent cellular uptake

- binding affinity for RAMANK–CSL compared with FITC–SAHM1 (in words) (RAMANK–CSL complex; fluorescence polarization, same buffer): markedly diminished affinity
Molecule: FITC–MAML1(21–36): FITC-labelled unmodified MAML1(21–36) peptide ({FITC}-ERLRRRIELCRRHHST; UniProt Q92585 21-36, looked up, fragment)

- IC50 [3]: 3900 nM
B1: dnMAML1 (dominant-negative fragment of MAML1, amino acids 13–74) (domain or fragment, human, UniProt Q92585 13-74, looked up)
chain: LPRHSAVMERLRRRIELCRRHHSTCEARYEAVSPERLELERQHTFALHQRCIQAKAKRAGKH
